According to ChEMBL document CHEMBL1759881, “Synthesis and anti-inflammatory activity of ent-kaurene derivatives” (Eur J Med Chem, 2011):

What was measured:
[1] = system: RAW264.7; assay: Antiinflammatory activity in mouse RAW264.7 cells assessed as inhibition of LPS-induced nitric oxide release pretreated for 15 mins before LPS challenge measured after 24 hrs by Griess method; format: functional, cell-based
Outline: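 RAW 264.7 cells pre-incubated 15 min with compound (1–25 range in the table; 1, 5, 10, 25, 50 for dose-response) or DMSO vehicle, then LPS 250 ng/ml for 24 h. Nitrite in supernatant measured by Griess reagent, absorbance at 548 nm against NaNO2 standard. IC50 is the concentration giving 50% inhibition of NO release. Means ± SD of three independent experiments in triplicate.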

[2] = Cytotoxicity against LPS-stimulated mouse RAW264.7 cells assessed as cell viability at 1 to 25 uM pretreated for 15 mins before LPS challenge measured after 24 hrs by MTT assay; format: cell-based; conditions: LPS-stimulated RAW264.7 cells, read-out: Activity
Outline: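 RAW 264.7 cells plated at 10⁵ cells/well, treated with compound at 1–25 in the presence of LPS 250 ng/ml for 24 h. MTT then added for 4 h at 37 °C, formazan extracted in DMSO, absorbance read at 540 nm. Viability expressed relative to untreated controls. Triplicate wells, at least three independent experiments.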

Compound | IC50 [1] [µM] | viability at 24 h, up to 25 µM [2] [%] | inhibition [1]
COC(=O)[C@]1(C)CCC[C@@]2(C)C3=CC[C@@H]4C[C@@]3(CC[C@H]12)C[C@H]4C | > 25 | 95 | 
C=C1C[C@@]23CC[C@@H]4[C@](C)(C(=O)OCc5ccccc5)CCC[C@@]4(C)C2=CC[C@@H]1C3 [GRANDIFLORENIC ACID BENZYL ESTER] | > 25 | 23 | 
C=C1C[C@@]23CC[C@H]4[C@@](C)(CCC[C@@]4(C)C(=O)OC)[C@@H]2CC[C@@H]1C3 [KAURENOIC ACID METHYL ESTER] | 25 | 90 | 
COC(=O)[C@]1(C)CCCC2(C)[C@@H]3CC[C@@H]4C[C@@]3(CC[C@@H]21)C[C@@]41CO1 (some centres not stated) | > 25 | 66 | 
COC(=O)[C@]1(C)CCC[C@@]2(C)[C@@H]3CC[C@@H]4C[C@@]3(CC[C@@H]21)[C@@H](OC(C)=O)C4=O | > 25 | 99 | 
C=C1[C@@H]2CC[C@H]3[C@]4(C)CCC[C@@](C)(C(=O)O)[C@H]4CC[C@]3(C2)[C@H]1OC(C)=O | > 25 | 58 | 
C=C1[C@@H]2CC[C@H]3[C@]4(C)CCC[C@@](C)(C(=O)OC)[C@H]4CC[C@]3(C2)[C@H]1OC(=O)CCCCCCCCCCC | > 25 | 95 | 
C=C1[C@@H]2CC[C@H]3[C@]4(C)CCC[C@@](C)(C(=O)OC)[C@H]4CC[C@]3(C2)[C@H]1O | 5 | 97 | Dose-dependent effect
COC(=O)[C@]1(C)CCC[C@@]2(C)[C@@H]3CC[C@@H]4C[C@@]3(CC[C@@H]21)C[C@]4(C)OC | > 25 | 90 | 
COC(=O)[C@]1(C)CCC[C@@]2(C)[C@@H]3CC[C@@H]4C[C@@]3(CC[C@@H]21)[C@@H](O)C4=O | > 25 | 95 | 
COC(=O)[C@]1(C)CCC[C@@]2(C)[C@@H]3CC[C@@H]4C[C@@]3(CC[C@@H]21)C[C@@]4(O)CO | 5 | 69 | 
C=C1C[C@@]23CC[C@@H]4[C@](C)(COS(=O)OC[C@]5(C)CCC[C@]6(C)[C@@H]5CC[C@]57CC(=C)[C@H](CC[C@H]56)C7)CCC[C@@]4(C)[C@@H]2CC[C@@H]1C3 | > 25 | 99 | 
C=C1C[C@@]23CC[C@@H]4[C@](C)(COC(C)=O)CCC[C@@]4(C)[C@@H]2CC[C@@H]1C3 | 12 | 99 | 
COC(=O)[C@]1(C)CCC[C@@]2(C)[C@@H]3CC[C@@H]4C[C@@]3(CC[C@@H]21)C[C@H]4C=O | > 25 | 90 | 
COC(=O)[C@]1(C)CCC[C@@]2(C)[C@@H]3CC[C@@H]4C[C@@]3(CC[C@@H]21)CC4=O | > 25 | 98 | 
C=C1[C@@H]2CC[C@H]3[C@]4(C)CCC[C@@](C)(C(=O)Nc5ccccc5)[C@H]4CC[C@]3(C2)[C@H]1OC(C)=O | > 25 | 85 | 
COC(=O)[C@]1(C)CCC[C@@]2(C)[C@@H]3CC[C@@H]4C[C@@]3(CC[C@@H]21)[C@H]1O[C@@]41C | 14 | 95 | 
C=C1C[C@@]23CC[C@H]4[C@@](C)(CCC[C@@]4(C)C(=O)OC[Si](C)(C)C)[C@@H]2CC[C@@H]1C3 | > 25 | 95 | 
C=C1C[C@@]23CC[C@@H]4C(C)(C(=O)O)CCC[C@@]4(C)C2=CC[C@@H]1C3 (some centres not stated) | 15 | 90 | 
COC(=O)[C@]1(C)CCC[C@@]2(C)[C@@H]3CC[C@@H]4C[C@@]3(CC[C@@H]21)C(=O)OC4=O | > 25 | 95 | 
COC(=O)[C@]1(C)CCC[C@@]2(C)[C@@H]3CC[C@@H]4C[C@@]3(CC[C@@H]21)C[C@H]4/C=N/O | > 25 | 25 | 
C=C1C(=O)[C@@]23CC[C@H]4[C@@](C)(CCC[C@@]4(C)C(=O)OC)[C@@H]2CC[C@@H]1C3 | 4 | 32 | 

Compound | IC50 [1] [µM] | viability at 24 h, up to 25 µM [2] [%] | inhibition [1]
COC(=O)[C@]1(C)CCC[C@@]2(C)[C@@H]3CC[C@@H]4C[C@@]3(CC[C@@H]21)C(=O)[C@@]41CCN=N1 | > 25 | 48 | 
C=C1C[C@@]23CC[C@H]4[C@@](C)(CCC[C@@]4(C)C(=O)O)[C@@H]2CCC1C3 (single isomer, unassigned) [KAURENOIC ACID] | > 25 | 70 | 
COC(=O)[C@]1(C)CCC[C@@]2(C)[C@@H]3CC[C@@H]4C[C@@]3(CC[C@@H]21)C[C@H]4C [DIHYDRO KAURENOIC ACID METHYL ESTER] | > 25 | 72 | 
C=C1[C@@H]2CC=C3[C@@](CC[C@@H]4[C@](C)(C(=O)OC)CCC[C@@]34C)(C2)[C@H]1O | > 25 | 67 | 
C=C1[C@@H]2CC[C@H]3[C@]4(C)CCC[C@@](C)(C(=O)O)[C@H]4CC[C@]3(C2)[C@H]1O | > 25 | 100 | 
C[C@@]12CCC[C@@](C)(C(=O)OCc3ccccc3)[C@H]1CC[C@]13CC(=O)[C@H](CC[C@H]12)C3 | 12 | 95 | 
COC(=O)[C@]1(C)CCC[C@@]2(C)C3=CC[C@@H]4C[C@]3(C=C4C=O)CC[C@H]12 | 25 | 18 | 
COC(=O)[C@]1(C)CCC[C@@]2(C)C3=CC[C@@H]4C[C@@]3(CC[C@H]12)C[C@]4(O)CO | > 25 | 35 | 
C=C1[C@H]2CC3=C([C@H](C2)[C@@H]1O)[C@]1(C)CCC[C@@](C)(C(=O)OC)[C@H]1CC3 | > 25 | 30 | 
COC(=O)[C@]1(C)CCC[C@@]2(C)[C@@H]3CC[C@@H]4C[C@@]3(CC[C@@H]21)C[C@]41COS(=O)O1 (some centres not stated) | > 25 | 60 | 
COC(=O)[C@]1(C)CCC[C@@]2(C)[C@@H]3CC[C@@H]4C[C@]3(C=C4C)CC[C@@H]21 | > 25 | 100 | 
C=C1C(=O)[C@@]23CC[C@@H]4[C@](C)(C(=O)OC)CCC[C@@]4(C)C2=CC[C@@H]1C3 | 10 | 50 | 
C=C1C[C@@]23CC[C@H]4[C@@](C)(CCC[C@@]4(C)C(=O)OCc4ccccc4)[C@@H]2CC[C@@H]1C3 [KAURENOIC ACID BENZYL ESTER] | > 25 | 46 | 
COC(=O)[C@]1(C)CCC[C@@]2(C)[C@@H]3CC[C@@H]4C[C@@]3(CC[C@@H]21)C[C@]4(C)O | 25 | 52 | 
C=C1[C@@H]2CC=C3[C@@](CC[C@@H]4[C@](C)(C(=O)OC)CCC[C@@]34C)(C2)[C@H]1OC(C)=O | > 25 | 50 | 
C=C1C[C@@]23CC[C@@H]4[C@](C)(CO)CCC[C@@]4(C)[C@@H]2CC[C@@H]1C3 | 10 | 80 | 
COC(=O)[C@]1(C)CCC[C@@]2(C)[C@@H]3CC[C@@H]4C[C@]3(C=C4C=O)CC[C@@H]21 | 5 | 76 | 
COC(=O)[C@]1(C)CCC[C@@]2(C)[C@@H]3CC[C@@H]4C[C@]3(C=C4/C=N/O)CC[C@@H]21 | > 25 | 99 | 
C[C@@]1(CO)CCC[C@]2(C)[C@@H]1CC[C@@]13C[C@@H](CC[C@H]12)[C@@](C)(O)C3 | > 25 | 95 | 
COC(=O)[C@]1(C)CCC[C@@]2(C)[C@@H]3CC[C@@H]4C[C@@]3(CC[C@@H]21)C[C@]4(C)Cl | > 25 | 82 | 
COC(=O)[C@]1(C)CCC[C@]2(C)[C@@H]1CC[C@@]13C[C@@H](C[C@@H]4O[C@@]412)[C@]1(CO1)C3 | > 25 | 99 | 
